Compound activity deposited in PubChem BioAssay by several laboratories.
Rows were chosen to be rich in hits. Some 2.6% of all compounds tested hit in one or more screens of this group.
Rad51 HR inh: human RAD51 strand exchange inhibitors, primary screen, biochemical, fluorescence; DNA repair protein RAD51 homolog 1 (Homo sapiens), Q06609; hRad51 DNA strand exchange, fluorescence dequenching; AID 1385, 2008; actives 0.085% (n = 200,000); inhibition, % at 10 µM;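 active = inhibition above 40% at the single screening dose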
Target sequence (Q06609 whole entry, looked up): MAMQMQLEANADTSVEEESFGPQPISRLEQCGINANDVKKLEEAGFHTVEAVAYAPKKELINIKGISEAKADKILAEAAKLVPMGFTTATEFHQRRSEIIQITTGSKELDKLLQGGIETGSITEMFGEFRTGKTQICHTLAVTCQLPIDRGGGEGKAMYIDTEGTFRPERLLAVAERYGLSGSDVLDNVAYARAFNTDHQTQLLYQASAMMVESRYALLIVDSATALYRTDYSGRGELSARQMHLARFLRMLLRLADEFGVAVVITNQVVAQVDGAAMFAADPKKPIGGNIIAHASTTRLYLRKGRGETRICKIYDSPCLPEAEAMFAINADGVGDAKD
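Test system – preformed human Rad51 ssDNA filaments · Reagent – Donor/quencher-labelled 47-bp dsDNA substrate · Incubation – 37 °C 15-min filament assembly, 30-min compound preincubation, 15-min exchange · Signal – FRET fluorescence dequenching, excitation 485 nm, emission 520 nm · Read-out – percent inhibition from fluorescence, normalised to plate control and blank means · Benchmarks – plate control and blank wells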
CHT allo act: CHT positive allosteric modulators, primary screen, cell-based, membrane potential dye, choline EC20 | actives 0.49% (n = 310,000) | CHT-expressing cells; active compounds read high; LV-AA mutant CHT in HEK293 cells | High affinity choline transporter 1 (Homo sapiens), Q9GZV3 | AID 488977, 2010 | B-score at 10 µM;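 active = initial fluorescence not abnormally high and integrated response B-score, plate-corrected, over 3 SD above library mean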
CHT block: inhibitors of human choline transporter CHT; CHT-expressing cells, membrane potential dye, choline response; active compounds read low; B-score at 10 µM; High affinity choline transporter 1 (Homo sapiens), Q9GZV3; actives 0.86% (n = 310,000);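 active = B-score over 3 SD under the library average, and starting fluorescence ratio not unusually high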;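 note: choline stimulus applied at its EC90 after an EC20 pre-addition; B-score computed on integrated fluorescence ratio after choline addition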
Cl transport mod: KCC2 cotransporter modulators, thallium flux, primary screen, cell-based, HEK293 KCC2, FluoZin-2 fluorescence, MLSMR. AID 1456, 2008. Solute carrier family 12 member 5 (Homo sapiens), Q9H2X9. KCC2 cells, thallium flux FluoZin-2 fluorescence. B-score of Tl+ flux slope (higher = more flux/activation; lower = inhibition) at 10 µM. actives 2.2% (n = 190,000);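 active = thallium flux slope and its plate-corrected score both differing from the plate sample mean at a set confidence after two filtering rounds, in either direction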;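 note: slope of fluorescence scaled to starting intensity during 10 to 20 s after thallium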
KCC2 secondary: KCC2 modulators in sodium-free buffer, confirmation, cell-based, HEK293 KCC2, thallium flux, secondary assay; shares compounds with Cl transport mod; FluoZin2 fluorescence; active compounds read high; normalised thallium flux (F/F0 slope) at 10 µM; actives 15% (n = 3,700); AID 1713, 2009;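 active = thallium flux slope above the same plate's solvent-only control mean plus 3 SD; inconclusive = the two replicate wells disagree; inactive = no significant difference from solvent-only control wells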
KCC2 bumet counter: thallium flux persisting under bumetanide in KCC2 cells, confirmation, counter-screen for KCC2 modulator project, cell-based, HEK293 KCC2, FluoZin2, secondary assay 3; AID 1714, 2009; shares compounds with Cl transport mod; normalized thallium flux at 10 µM; actives 49% (n = 3,700); HEK293-KCC2 + bumetanide/ouabain; active compounds read high;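 active = thallium entry rate above the same plate's blocked-transporter control wells by more than 3 SD; inconclusive = the two repeat wells disagree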;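 note: raw slope of fluorescence over initial fluorescence between 10 and 20 s after thallium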
KCC2 secondary2: KCC2 modulators without ouabain present, confirmation, cell-based, HEK293 KCC2, thallium flux, FluoZin2, secondary assay 2. shares compounds with Cl transport mod. thallium flux FluoZin2 fluorescence; actives lie on both sides; F/F0 rise rate, 10–20 s post-thallium. normalized thallium flux at 10 µM. actives 23% (n = 3,700);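 active = thallium flux slope more than 3 SD above or below the plate's solvent-only control mean, mostly below; inconclusive = the two repeat wells disagreed; inactive = no significant shift from solvent-only controls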
HEK293 Tl flux: thallium flux modulation in parental HEK cells, confirmation, counter-screen for KCC2 modulator project, cell-based, counterscreen 1. shares compounds with Cl transport mod. HEK293 parental cells, thallium flux FluoZin2, ouabain; baseline-ratio fluorescence slope, 10–20 s after thallium. actives 46% (n = 3,700). thallium flux rate (normalised fluorescence) at 10 µM;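 active = thallium flux rate significantly above the same plate's solvent-only control wells, beyond their mean plus 3 SD; inconclusive = the two replicate wells gave conflicting results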
KCC2 ouabain: KCC2 inhibitors and activators, ouabain retest, confirmation, HEK-KCC2 cells; shares compounds with Cl transport mod; HEK293-KCC2, thallium flux FluoZin2 fluorescence; bidirectional: low = inhibitor, high = activator; raw Tl+ flux slope (below DMSO = inhibition, above = activation) at 10 µM; actives 48% (n = 3,700); AID 1717, 2009;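 active = thallium flux slope beyond 3 SD from same-plate DMSO control mean in most replicates, usually higher, sometimes lower; inconclusive = repeat tests gave conflicting results; inactive = no significant difference from controls in most replicates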;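 note: slope of initial-normalized fluorescence between seconds 10 and 20 after thallium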
HEK counter2: native HEK Tl+ uptake effects, second counter-screen – HEK cells, counterscreen 2, counter-screen for KCC2 modulator project, confirmation. shares compounds with Cl transport mod. HEK293 parental, thallium flux FluoZin-2 fluorescence slope. thallium flux slope at 10 µM. actives 33% (n = 3,700);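 active = thallium flux slope above the same plate's solvent-control mean plus 3 SD in both duplicate wells; inconclusive = duplicate wells that disagreed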;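 note: run without ouabain in cells lacking the KCC2 cotransporter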
CHT inh conf: CHT inhibitors, confirmation, cell-based, membrane potential dye, duplicate; AID 493221, 2011; CHT activity remaining % of control (active compounds read low), % at 10 µM; CHT-expressing cells, choline membrane potential dye; LV-to-AA substituted CHT, HEK293 cells; shares compounds with CHT block; actives 70% (n = 2,400);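 active = choline transporter activity left, mean of duplicates at 10 µM, below buffer-only control mean minus 3 SD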;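 note: depolarization triggered by choline at its EC90 following an EC20 pre-addition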
HEK293 MPD ctr: membrane potential effects in parental HEK293, counter-screen for CHT inhibitor project, cell-based, membrane potential dye. actives 4% (n = 2,400). shares compounds with CHT block. choline response; active = decrease or increase beyond buffer ±3SD. membrane potential ratio readout (active if shifted either direction beyond buffer ±3SD; no single direction) at 10 µM;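 note: parental cells lack the transporter so any hit is non-specific; ratio is peak minus trough fluorescence over baseline after EC90 choline challenge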
A number is an active result; - = inactive; ? = inconclusive; . = no result given.

SMILES	Rad51 HR inh	CHT allo act	CHT block	Cl transport mod	CHT inh conf	HEK293 MPD ctr	others
COc1ccccc1-n1c(-c2ccccc2Br)nc2ccccc2c1=O	.	-	-	.	.	.
CN1CCN(Cc2nc3ccccc3n2C)CC1	-	-	-	6.86	.	.	KCC2 secondary=-;KCC2 bumet counter=-;KCC2 secondary2=?;HEK293 Tl flux=-;KCC2 ouabain=?;HEK counter2=-
CCNC(=O)C1OC(n2cnc3c(N)ncnc32)C(O)C1O (stereo unspecified)	-	-	-6.7	.	33%	-
COP(=O)(OC)C(NS(=O)(=O)c1ccccc1)C(Cl)(Cl)Cl (stereo unspecified)	-	-	-	-	.	.
CC12CN3CN(C1)CC(C)(C3)C2=NO	-	-	-	-	.	.
CCCCn1c(=O)c(C(=O)NCc2ccc(Cl)cc2)c(O)c2ccccc21	.	-	-	.	.	.
COP(=O)(OC)C(O)C(Cl)(Cl)Cl (stereo unspecified)	-	-	-	-	.	.
Cc1nc2ccccc2c(=O)n1-c1cc([N+](=O)[O-])cc([N+](=O)[O-])c1	.	-	-	.	.	.
COP(=O)(OC)/C(C=O)=N/Nc1ccc([N+](=O)[O-])cc1	-	-	-	-	.	.
CC1(c2ccccc2)NCCN2C(=O)CSC21 (stereo unspecified)	-	-	-	-	.	.	KCC2 secondary=-;KCC2 bumet counter=-;KCC2 secondary2=-;HEK293 Tl flux=-;KCC2 ouabain=-;HEK counter2=-
CC[N+](CC)(CC#CCO)CC#Cc1ccccc1	-	-	-8.64	-	35.4%	-
O=C1N(CN2CCOCC2)c2ccccc2C1(O)c1c[nH]c2ccccc12 (stereo unspecified)	-	-	-	.	.	.	KCC2 secondary=-;KCC2 bumet counter=?;KCC2 secondary2=-;HEK293 Tl flux=-;KCC2 ouabain=-;HEK counter2=-
Cc1cccc2c1N(N=O)CCC2	.	-	-	-	.	.
O=C(Cn1ncn2c(cc3cc(F)ccc32)c1=O)N1CCC2(CC1)OCCO2	.	-	-	.	.	.
O=c1c2ccccc2[nH]c(=S)n1-c1cccnc1	-	-	-	-	.	.
O=C1NC(=O)C(=Cc2coc3ccccc3c2=O)C(=O)N1	-	-	-9.45	-4.07	46.4%	-	KCC2 secondary=-;KCC2 bumet counter=0.00577;KCC2 secondary2=?;HEK293 Tl flux=0.00592;KCC2 ouabain=0.0144;HEK counter2=-
CCc1cc2c(N3CCN(C)CC3)ncnc2s1	-	-	-	-	.	.
COc1ccc(-c2nc3ccc(C(=O)N4CCC5(CC4)OCCO5)cc3nc2-c2ccc(OC)cc2)cc1	.	-	-	.	.	.
CNC(=O)Oc1ccc(C(=O)N2c3ccccc3NC(=O)C2C)cc1 (stereo unspecified)	.	-	-	.	.	.
CCc1c(C)nc(N)nc1N1N=C1SCCOc1ccccc1	.	-	-7.69	-	12.2%	-
O=c1c(C=NCc2cccs2)c(O)n(C2CCCCC2)c(=O)n1C1CCCCC1	-	-	-	-3.01	.	.	KCC2 secondary=?;KCC2 bumet counter=-;KCC2 secondary2=-;HEK293 Tl flux=-;KCC2 ouabain=-;HEK counter2=-
Cc1ccccc1-n1c(-c2ccoc2)nc2ccccc2c1=O	-	-	-	-	.	.
CC(=O)O[C@@]12CO[C@@H]1C[C@@H](O)[C@@]1(C)C(=O)[C@H](O)C3=C(C)[C@@H](OC(=O)[C@H](O)[C@@H](NC(=O)c4ccccc4)c4ccccc4)C[C@@](O)([C@@H](OC(=O)c4ccccc4)C12)C3(C)C (stereo partly specified)	.	-	-5.3	.	63%	-
N=C1c2ccccc2CN1CC(=O)c1ccccc1	-	-	-	-	.	.
CC(=O)O[C@@H]1/C=C/[C@](C)(O)C[C@@H](C)C/C=C/[C@H]2[C@@H]3O[C@]3(C)[C@@H](C)[C@H]3[C@H](Cc4ccccc4)NC(=O)[C@@]312	-	-	-5.1	.	71%	-
SMILES	Rad51 HR inh	CHT allo act	CHT block	Cl transport mod	CHT inh conf	HEK293 MPD ctr	others
Cc1c(C(=O)O)cc(-c2ccccc2)n1Cc1ccccc1	.	-	-6.3	.	7.3%	-35
O=c1c2ccccc2[nH]c(=S)n1-c1ccc(Br)cc1	-	-	-	19.8	.	.	KCC2 secondary=-;KCC2 bumet counter=0.0413;KCC2 secondary2=0.0425;HEK293 Tl flux=0.0278;KCC2 ouabain=0.0444;HEK counter2=0.0274
CN1CCc2c([nH]c3ccccc23)C1	-	-	-	-	.	.
CC1=NCCc2c1[nH]c1ccccc21	-	-	-7.8	-	34%	-
O=c1c(C=NCCN2CCNCC2)c(O)n(C2CCCCC2)c(=O)n1C1CCCCC1	-	-	-	-	.	.
O=c1c2cc(Br)ccc2[nH]c(=S)n1-c1ccccc1	-	-	-	20.1	.	.	KCC2 secondary=-;KCC2 bumet counter=0.027;KCC2 secondary2=0.0425;HEK293 Tl flux=0.0219;KCC2 ouabain=0.0331;HEK counter2=0.0234
CCCCCn1c(=O)c(C(=O)NCc2ccccc2Cl)c(O)c2ccccc21	.	-	-	.	.	.
COC(=O)C1=C(c2ccc(S(C)(=O)=O)cc2)C[C@@H]2CC[C@H]1N2C(=O)NC1CCCCC1	-	-	-	.	.	.
Cc1ccc(OCCSC2=NN2c2cc(C)nc(N)n2)cc1	.	-	-11.1	-	22.9%	-
CC(C)(C)NCC(O)c1cc(Cl)c(N)c(Cl)c1 (stereo unspecified)	-	-	-5.1	-	37%	-
COc1ccc(CCNCc2sccc2C)cc1	.	-	-	.	.	.
O=[N+]([O-])c1ccc(C2[C@H]3C(c4ccccc4)=NC4(CCCCC4)N23)cc1 (stereo partly specified)	-	-	-	-	.	.
